Assay results of several laboratories.
Effect on: microbial growth

CCCCCCC/C=C/C(=O)N1C(=O)/C(=C(/C)O)C(=O)C1CCCCN (stereo not drawn)  MIC (Proteus vulgaris; ATCC33420): > 200 µg/mL
O=C(Cc1ccc(O)c(O)c1)NCCCCCCCC[P+](c1ccccc1)(c1ccccc1)c1ccccc1.[Br-]  MIC (Cryptococcus neoformans; broth dilution; ATCC208821; 24 h): > 32 µg/mL
CC(C)Oc1c(NC(=O)c2ccc(NC(=O)c3ccc(NC(=O)[C@H](CC(N)=O)NC(=O)c4ccc(NC(=O)c5ccc(C#N)cn5)cc4)cc3)c(OC(C)C)c2O)ccc(C(=O)O)c1O  MIC (Proteus vulgaris; DSM2140): 1 µg/mL
CCCCCCC/C=C/C(=O)N1C(=O)/C(=C(\O)c2ccc(O)cc2)C(=O)C1CC(C)C (stereo not drawn)  MIC (Proteus vulgaris; ATCC33420): > 200 µg/mL
O=C(CCc1ccc(O)c(O)c1)NCCCCCCCC[P+](c1ccccc1)(c1ccccc1)c1ccccc1.[Br-]  MIC (Cryptococcus neoformans; broth dilution; ATCC208821; 24 h): > 32 µg/mL
CC(C)Oc1c(NC(=O)c2ccc(NC(=O)[C@H](CC(N)=O)NC(=O)c3ccc(NC(=O)c4ccc(C#N)cc4)cc3)cc2)ccc(C(=O)Nc2ccc(C(=O)O)cc2)c1O  MIC (Proteus vulgaris; DSM2140): 0.25 µg/mL
O=C(Nc1ccc2c(c1)OC(F)(F)O2)Nc1ccc(Cl)c(C(F)(F)F)c1  MIC (Listeria monocytogenes): 0.3 µM
CO[C@@H](C(N)=O)[C@H](NC(=O)c1ccc(NC(=O)c2ccc(C#N)cc2)cc1)C(=O)Nc1ccc(C(=O)Nc2ccc(C(=O)Nc3ccc(C(=O)O)cc3)c(O)c2OC(C)C)cc1  MIC (Proteus vulgaris; DSM2140): 0.125 µg/mL
CCCCCCC/C=C/C(=O)N1C(=O)/C(=C(/C)O)C(=O)C1Cc1ccc(OC(C)(C)C)cc1 (stereo not drawn)  MIC (Proteus vulgaris; ATCC33420): > 200 µg/mL
NC[C@H]1O[C@H](O[C@H]2[C@H](O)[C@@H](O[C@H]3O[C@H](CO)[C@@H](O)[C@H](N)[C@H]3O)[C@H](N)C[C@@H]2N)[C@H](O)[C@@H](O)[C@@H]1O  MIC (Listeria monocytogenes; ATCC19115): > 128 µg/mL
C/C(O)=C1\C(=O)C(CC(C)C)N(C(=O)CCCCCc2ccccc2)C1=O (stereo not drawn)  MIC (Proteus vulgaris; ATCC33420): > 200 µg/mL
CC(C)Oc1c(NC(=O)c2ccc(NC(=O)c3ccc(NC(=O)[C@H](CC(N)=O)NC(=O)c4ccc(NC(=O)c5ccc(C#N)s5)cc4)cc3)c(OC(C)C)c2O)ccc(C(=O)O)c1O  MIC (Proteus vulgaris; DSM2140): 1 µg/mL
CCCCCCCCN1CCN(CC(O)(Cn2cncn2)c2ccc(F)cc2F)CC1 (stereo not drawn)  MIC (Nakaseomyces glabratus; broth dilution; ATCC2001; 48 h): 15.6 µg/mL
CCCCCCCCCCCCS(=O)(=O)C[C@@H]1O[C@@H](O[C@@H]2[C@@H](O)[C@H](O[C@@H]3O[C@@H](CN)[C@H](O)[C@@H](O)[C@@H]3N)[C@@H](N)C[C@H]2N)[C@@H](O)[C@H](N)[C@H]1O  MIC (Listeria monocytogenes; ATCC19115): 4 to 8 µg/mL
CCCCCCC/C=C/C(=O)N1C(=O)/C(=C(\O)CCCC)C(=O)C1CC(C)C (stereo not drawn)  MIC (Proteus vulgaris; ATCC33420): > 200 µg/mL
